Test results: ChEMBL document CHEMBL1149128, “Novel endoperoxide antimalarials: synthesis, heme binding, and antimalarial activity” (J Med Chem, 2004)

Tests used:
[1] = organism: Homo sapiens; experiment: Lysis of human erythrocytes at a concentration of 1 mM for 30 minutes at 37 degree C; type: functional
How it was run: (§1)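 Washed human erythrocytes (0.4 × 10⁸ cells) in phosphate-buffered saline with no protein in the medium; compound at 1 mM final; 30 min at 37 °C. Cells pelleted, then supernatant absorbance compared with freeze-thawed cells to give percent hemolysis.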

[2] = system: Plasmodium falciparum; experiment: In vitro antimalarial activity against Plasmodium falciparum D10
[3] = organism: Homo sapiens; experiment: Compound was evaluated for the lysis of human erythrocytes at a concentration of 1 mM for 30 minutes at 37 degree C; type: functional; how it was run: as §1

SMILES | Hemolysis [1] | IC50 [2] | Hemolysis [3]
C[C@@H]1OO[C@H](CC(=O)OC23CC4CC(CC(C4)C2)C3)[C@@H]2O[C@@H]21 | 4% | 5000 nM | –
C[C@@H]1OO[C@H](CC(=O)OC23CC4CC(CC(C4)C2)C3)[C@H]2O[C@H]21 | 6% | 1300 nM | –
C1CCC([C@H]2OO[C@@H](C3CCCCC3)[C@H]3O[C@H]32)CC1 | 5% | 320 nM | –
CCCCCCC[C@H]1OO[C@@H](CCC)[C@H]2O[C@H]21 | 51% | > 10000 nM | –
C1=C[C@@H](C2CCCC2)OOC1 | 11% | > 10000 nM | –
C1CCC([C@H]2OO[C@@H](C3CCCC3)[C@@H]3O[C@@H]32)C1 | 8% | 500 nM | –
c1ccc([C@H]2OO[C@@H](C3CCCCC3)[C@@H]3O[C@@H]32)cc1 | 2% | > 10000 nM | –
CCCCCCC[C@@H]1C=C[C@H](CCC)OO1 | 62% | > 10000 nM | –
C1CCC([C@H]2OOC[C@@H]3O[C@@H]32)C1 | 1% | 1400 nM | –
C1CCC([C@H]2OOC[C@@H]3O[C@@H]32)CC1 | 2% | > 10000 nM | –
C1C2CC3CC1CC([C@H]1OOC[C@@H]4O[C@@H]41)(C2)C3 | 41% | 4000 nM | –
O=C(C1CCCCC1)[C@H]1O[C@H]1[C@@H](O)C1CCCCC1 | 8% | > 10000 nM | –
c1ccc([C@H]2OO[C@@H](c3ccccc3)[C@@H]3O[C@@H]32)cc1 | 5% | > 10000 nM | –
C1CCC(C[C@H]2OOC[C@@H]3O[C@@H]32)CC1 | 3% | > 10000 nM | –
C1=C[C@H](C2CCCC2)OO[C@@H]1C1CCCC1 | 52% | 600 nM | –
C1=C[C@@H](C2CCCCC2)OOC1 | 100% | 3200 nM | –
C1=C[C@H](C2CCCCC2)OO[C@@H]1C1CCCCC1 | 100% | 1200 nM | –
C1CCC([C@H]2OOC[C@H]3O[C@@H]23)C1 | 1% | 1400 nM | –
C[C@H]1C=C[C@@H](CCCO)OO1 | 0% | 2500 nM | –
C1CC([C@H]2OO[C@@H](C3CCC3)[C@@H]3O[C@@H]32)C1 | 1% | 2900 nM | –

SMILES | Hemolysis [1] | IC50 [2] | Hemolysis [3]
CCCCCCC[C@H]1OO[C@@H](CCC)[C@@H]2O[C@@H]21 | 47% | > 10000 nM | –
C1=C[C@H](C2CCC2)OO[C@@H]1C1CCC1 | 32% | > 10000 nM | –
C1=C[C@@H](CC2CCCCC2)OOC1 | 100% | 9500 nM | –
C1CCC(C[C@H]2OOC[C@H]3O[C@@H]23)CC1 | 6% | 2000 nM | –
c1ccc(C2(c3ccccc3)OOCC3OC32)cc1 (stereo not given) | 1% | 5000 nM | –
C1CC([C@H]2OO[C@@H](C3CCC3)[C@H]3O[C@H]32)C1 | 1% | 1600 nM | –
C[C@]12COO[C@H](c3ccccc3)[C@H]1O2 | 2% | > 10000 nM | –
C[C@H]1C=C[C@@H](c2ccccc2)OO1 | 32% | > 10000 nM | –
C1=C[C@H](c2ccccc2)OO[C@@H]1c1ccccc1 | 4% | 6000 nM | –
C1=C[C@@H](C23C[C@H]4C[C@@H](C2)C[C@@H](C3)C4)OOC1 | 100% | 1300 nM | –
C[C@@H]1OO[C@H](c2ccccc2)[C@H]2O[C@H]21 | 2% | > 10000 nM | –
C1CCC([C@H]2OO[C@@H](C3CCCCC3)[C@@H]3O[C@@H]32)CC1 | 6% | 500 nM | –
C[C@H]1C=C[C@@H](CC(=O)OC23C[C@H]4C[C@@H](C2)C[C@@H](C3)C4)OO1 | 27% | 1000 nM | –
CCC[C@H]1C=C[C@@H](CCC)OO1 | 2% | > 10000 nM | –
C1=C[C@H](C2CCCCC2)OO[C@@H]1c1ccccc1 | 9% | 8100 nM | –
C1CCC([C@H]2OO[C@@H](C3CCCC3)[C@H]3O[C@H]32)C1 | 9% | 500 nM | –
O=C(c1ccccc1)[C@H]1O[C@H]1[C@@H](O)c1ccccc1 (stereo in doubt; 7j) | 2% | – | –
C[C@@H]1CC[C@H]2[C@@H](C)C(=O)O[C@@H]3O[C@@]4(C)CC[C@@H]1[C@]32OO4 [ARTEMISININ] | – | – | 4%
CCN(CC)CCCC(C)Nc1ccnc2cc(Cl)ccc12 (stereo not given) [CHLOROQUINE] | 1% | – | –
